Data reported in ChEMBL document CHEMBL1151715, “Novel D-xylose derivatives stimulate muscle glucose uptake by activating AMP-activated protein kinase alpha” (J Med Chem, 2008).
The source made the active and inactive calls. The calls are words filed in the database; no cut-off is given here.

Columns and labels:
[1] = system: L6; test: Increase in GLUT1myc abundance in rat L6 cell membrane at 5 µM after 18 hrs; assay type: functional, cell-based
Summary of the method: (§1)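 Myc-tagged GLUT1 or GLUT4 L6 myotubes were preconditioned at 5.5 or 23.0 mM glucose for 24 h, then treated in 10% FCS medium for 7 h (18 h for the 5 µM agent). Insulin was 200 nM for 30 min. Intact cells were labeled with rabbit anti-myc (1:200), fixed in 3% formaldehyde, and given HRP anti-rabbit IgG (1:2000). OPD colour was read at 492 nm.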

[2] = system: L6; test: Increase in [3H]2-deoxy-D-glucose uptake in rat L6 cells at 20 mM preincubated 24 hrs with D-glucose assessed after 6 hrs relative to control; assay type: functional
Summary of the method: (§2)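 L6 myotubes were preconditioned 24 h at 23.0 mM D-glucose, then incubated up to 10 h in the same medium plus pentose (20.0 mM for time course; dose-response for half-maximal and maximal). Cells were washed with PBS, then given a 5-min room-temperature uptake of 0.1 mM dGlc with 1.3 µCi/mL [3H]dGlc. Counts were normalised to protein against untreated controls.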

[3] = system: L6; test: Induction of [3H]3-O-methyl-D-glucose uptake in rat L6 cells at 20 mM after 6 hrs relative to control; assay type: functional
Summary of the method: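 L6 myotubes were preconditioned 24 h at 23.0 mM glucose, then given D-xylose at 20.0 mM for 6 h. Cells were PBS-washed and incubated 90 s at room temperature with 10 µM 3-O-methylglucose, 5.0 µCi/mL [3H]MeGlc and 0.5 µCi/mL [14C]sucrose. The stop wash was ice-cold PBS with 20 mM glucose, 10 µM cytochalasin B and 2 mM HgCl2. Extracellular 3H was subtracted using sucrose counts.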

[4] = system: L6; test: Maximal stimulation of [3H]2-deoxy-D-glucose uptake in rat L6 cells preincubated 24 hrs with D-glucose assessed after 6 hrs; assay type: functional; summary of the method: as §2
[5] = system: L6; test: Effect on [3H]2-deoxy-D-glucose uptake in rat L6 cells at 20 mM after 7 hrs relative to control in presence of insulin; assay type: functional, cell-based
Summary of the method: (§3)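 L6 myotubes were preconditioned 24 h at 23.0 mM D-glucose, then given fresh αMEM with 23.0 mM D-glucose plus agent for 7 h. Insulin (200 nM) was added for the last 30 min. A 5-min [3H]dGlc uptake (0.1 mM dGlc, 1.3 µCi/mL) was run in PBS at room temperature, with the 23.0 mM glucose basal rate set to 100%.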

[6] = system: L6; test: Inhibition of [3H]2-deoxy-D-glucose uptake in rat L6 cells at 20 mM in presence of 100 nM wortmannin; assay type: functional, cell-based
Summary of the method: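 L6 myotubes at 23 mM D-glucose received 100 nM wortmannin 30 min before the agents. Treatment ran in 10% FCS medium for 7 h (18 h for the 5 µM agent). A 5-min [3H]dGlc uptake (0.1 mM dGlc, 1.3 µCi/mL) in PBS at room temperature followed, with the vehicle basal rate set to 100%.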

[7] = system: L6; test: Increase in GLUT1myc abundance in rat L6 cell membrane at 20 mM after 7 hrs; assay type: functional, cell-based; details: 20 mM; summary of the method: as §1
[8] = system: L6; test: Increase in GLUT4myc abundance in rat L6 cell membrane at 20 mM after 7 hrs; assay type: functional, cell-based; summary of the method: as §1
[9] = species: Homo sapiens; test: Activation of 5-AMP-induced AMPKalpha in human skeletal muscle cells assessed as Tyr172 phosphorylation at 20 mM relative to control
Summary of the method: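 Primary human skeletal myoblasts from the rectus abdominis of a donor were differentiated into myotubes and treated in medium with 10% (v/v) FCS, 23.0 mM D-glucose and agent, with vehicle controls. Whole-cell lysates were Western blotted for total AMPKα and […]-AMPKα, with ECL detection and densitometry.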

[10] = system: L6; test: Decrease in GLUT4myc abundance in rat L6 cell membrane pretreated with 23.0 mM D-glucose for 24 hrs at 20 mM after 7 hrs; assay type: functional; set-up: scale not given: the % may be the effect or the level left
[11] = system: L6; test: Activation of 5-AMP-induced AMPKalpha in rat L6 cells assessed as reduction in Tyr172 phosphorylation at 20 mM relative to control in presence of compound C; assay type: cell-based; set-up: scale not given: the % may be the effect or the level left
[12] = system: L6; test: Activation of AMPKalpha in rat L6 cells assessed as ATP concentration per mg of protein at 20 mM in presence of 23 mM D-glucose; assay type: cell-based
Summary of the method: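 L6 myotubes were preconditioned at 5.0 or 23.0 mM D-glucose for 24 h, then treated. Cells were washed in cold 0.15 M Tris-HCl pH 7.75 and extracted with ice-cold 0.5% TCA. The cleared supernatant was assayed with luciferase/D-luciferin luminescence at room temperature against an ATP standard curve, expressed per mg protein. DNP 5 mM for 10 min served as the positive control.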

[13] = system: L6; test: Increase in GLUT1myc abundance in rat L6 cell membrane at 150 uM after 7 hrs; assay type: functional, cell-based; summary of the method: as §1
[14] = system: L6; test: Induction of [3H]2-deoxy-D-glucose uptake in rat L6 cells at 20 mM after 6 hrs relative to control; assay type: functional; summary of the method: as §2
[15] = system: L6; test: Increase in GLUT1myc abundance in rat L6 cell membrane at 50 uM after 7 hrs; assay type: functional, cell-based; summary of the method: as §1
[16] = system: L6; test: Half-maximal stimulation of [3H]2-deoxy-D-glucose uptake in rat L6 cells preincubated 24 hrs with D-glucose assessed after 6 hrs; assay type: functional; summary of the method: as §2
[17] = Effect on [3H]2-deoxy-D-glucose uptake in human skeletal muscle cells at 20 mM relative to control; assay type: functional
[18] = system: L6; test: Activation of 5-AMP-induced AMPKalpha in rat L6 cells assessed as Tyr172 phosphorylation at 20 mM relative to control; assay type: cell-based
Summary of the method: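 L6 myotubes preconditioned 24 h in αMEM with 2% FCS and 23.0 mM D-glucose, then given fresh medium with 10% (v/v) FCS, 23.0 mM D-glucose and test agent; controls received vehicle. Whole-cell lysates (Tris pH 7.5 with phosphatase and protease inhibitors) were blotted for AMPKα and […]-AMPKα, detected by ECL, and bands quantified by densitometry.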

[19] = Cytotoxicity against rat L6 cells by MTT assay; assay type: cell-based
Summary of the method: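 MTT assay on L6 myotubes after the treatment incubations: MTT at 2 mg/mL in αMEM for 30 min at 37 °C, formazan dissolved in DMSO, absorbance read at 570 nm.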

[20] = system: L6; test: Effect on [3H]2-deoxy-D-glucose uptake in rat L6 cells at 20 mM upto 48 hrs relative to control; assay type: functional
[21] = system: L6; test: Effect on [3H]2-deoxy-D-glucose uptake in rat L6 cells at 100 uM relative to control; assay type: functional
Summary of the method: (§4)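 L6 myotubes were held in αMEM with 2% FCS and 23.0 mM D-glucose for 24 h. They were then treated with increasing concentrations in medium with 10% FCS and 23.0 mM D-glucose for 7 or 18 h; vehicle controls ran 18 h. After washing, uptake was measured with 0.1 mM dGlc plus 1.3 µCi/mL [3H]dGlc in PBS pH 7.4 for 5 min at room temperature. Ice-cold PBS stop, SDS lysis, scintillation counting; basal rate set to 100%.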

[22] = system: L6; test: Activation of 5-AMP-induced AMPKalpha in rat L6 cells assessed as […] phosphorylation at 0.25 M relative to control; assay type: cell-based
Summary of the method: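 AICAR-type positive control on L6 myotubes: 0.25 M D-sorbitol for 30 min. Whole-cell lysates were blotted for total AMPKα and phospho-Thr172 AMPKα, detected by ECL, with bands quantified by densitometry.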

[23] = system: L6; test: Effect on [3H]2-deoxy-D-glucose uptake in rat L6 cells at 50 uM relative to control; assay type: functional; summary of the method: as §4
[24] = system: L6; test: Effect on [3H]2-deoxy-D-glucose uptake in rat L6 cells at 200 uM relative to control; assay type: functional; summary of the method: as §4
[25] = system: L6; test: Effect on [3H]2-deoxy-D-glucose uptake in rat L6 cells at 150 uM relative to control; assay type: functional; summary of the method: as §4
[26] = system: L6; test: Effect on [3H]2-deoxy-D-glucose uptake in rat L6 cells at 5 mM after 7 hrs relative to control in presence of insulin; assay type: functional, cell-based; summary of the method: as §3
[27] = system: L6; test: Increase in [3H]2-deoxy-D-glucose uptake in rat L6 cells preincubated with 23 mM D-glucose for 24 hrs at 5 mM after 7 hrs relative to control; assay type: functional; summary of the method: as §3
[28] = species: Homo sapiens; test: Activation of 5-AMP-induced AMPKalpha in human skeletal muscle cells assessed as […] phosphorylation at 4 mM relative to control
Summary of the method: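 Primary human skeletal muscle myoblasts (rectus abdominis, donor) were differentiated into myotubes using the supplier's protocol. The agent was given at 4 mM for 1 h. Whole-cell lysates were separated by SDS-PAGE and Western blotted for AMPKα and […]-AMPKα, with HRP anti-rabbit IgG and ECL detection. Bands were quantified by film densitometry.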

O=C[C@H](O)[C@@H](O)[C@H](O)CO [XYLOSE]
Activity [1]: inactive
fold change (FC) [2]: 1.77
fold change (FC) [3]: 1.69
Activity [4]: 13.7 mM
Activity [5]: Active
Activity [6]: Active
Activity [7]: inactive
Activity [8]: Active
Activity [9]: Active
Activity [10]: 50%
Activity [11]: 68.9%
Activity [12]: 1.6 mmol
Activity [13]: inactive
fold change (FC) [14]: 1.51
Activity [15]: inactive
Activity [16]: 5.8 mM
fold change (FC) [17]: 1.43
fold change (FC) [18]: 3.23

CO[C@H]1C(O)OC[C@@H](O)[C@@H]1O (some centres undefined)
MCC [19]: 50000 µM

CO[C@@H]1COC(O)[C@H](O)[C@H]1O (some centres undefined)
fold change (FC) [20]: 0.99
MCC [19]: 50000 µM

CCCCO[C@H]1[C@H](O)COC(O)[C@@H]1O (some centres undefined)
fold change (FC) [20]: 0.94
MCC [19]: 1000 µM

O[C@H]1OC[C@@H](OCc2ccccc2)[C@H](OCc2ccccc2)[C@H]1OCc1ccccc1
fold change (FC) [21]: 0.94
MCC [19]: 200 µM

O[C@@H]1[C@@H](O)[C@@H](OCc2ccccc2)OC[C@H]1O
fold change (FC) [21]: 0.9
MCC [19]: 500 µM

CCOC1OC[C@@H](O)[C@H](O)[C@H]1O (some centres undefined)
fold change (FC) [20]: 1.01
MCC [19]: 50000 µM

OC[C@@H](O)[C@@H](O)[C@H](O)[C@@H](O)CO
Activity [22]: Active

CC1(C)OC[C@H]2O[C@@H]3OC(C)(C)O[C@@H]3[C@H]2O1
fold change (FC) [23]: 1.08
MCC [19]: 100 µM

CC1(C)O[C@H]2O[C@H](CO)[C@H](O)[C@H]2O1
fold change (FC) [23]: 0.94
MCC [19]: 150 µM

CC(=O)O[C@@H]1OC[C@@H](OC(C)=O)[C@H](OC(C)=O)[C@H]1OC(C)=O
fold change (FC) [20]: 1.05
fold change (FC) [24]: 0.99
MCC [19]: 500 µM

CO[C@@H]1OC[C@@H](OC(=O)C(C)(C)C)[C@H](OC(=O)C(C)(C)C)[C@H]1OC(=O)C(C)(C)C
fold change (FC) [21]: 1.03
MCC [19]: 150 µM

CCCCCCCCCCCC(=O)S[C@@H]1OC[C@@H](O)[C@H](O)[C@H]1O
fold change (FC) [25]: 0.98
MCC [19]: 400 µM

CO[C@H]1OC[C@@H](O)[C@H](O)[C@H]1O
Activity [26]: Active
fold change (FC) [27]: 1.98

CCO[C@H]1[C@H](O)COC(O)[C@@H]1O (some centres undefined)
Activity [26]: Active
fold change (FC) [27]: 2.79

CCCO[C@H]1[C@H](O)COC(O)[C@@H]1O (some centres undefined)
Activity [26]: Active
fold change (FC) [27]: 3.89

NC(=O)c1ncn([C@@H]2O[C@H](COP(=O)(O)O)[C@@H](O)[C@H]2O)c1N
Activity [28]: Active

COC[C@H]1OC(O)[C@H](O)[C@H]1O (some centres undefined)
fold change (FC) [20]: 1.03
MCC [19]: 50000 µM

OC1OC[C@@H](O)[C@@H](O)[C@@H]1O (stereo partly drawn) [D-ARABINOSE]
fold change (FC) [2]: 1.38

COC(OC)[C@@H]1OC(c2ccc(F)cc2)O[C@@H]2COC(c3ccc(F)cc3)O[C@@H]21 (some centres undefined)
MCC [19]: 250 µM

CO[C@H]1[C@H](O)COC(O)[C@@H]1O (some centres undefined)
fold change (FC) [27]: 2.1

CCCS[C@@H]1OC[C@@H](O)[C@H](O)[C@H]1O
fold change (FC) [21]: 0.92
MCC [19]: 200 µM

CO[C@@H]1OC[C@@H](OC(=O)c2ccccc2)[C@H](OC(=O)c2ccccc2)[C@H]1OC(=O)c1ccccc1
fold change (FC) [25]: 1.01
MCC [19]: 250 µM

COC(OC)[C@@H]1OC(c2ccccc2)O[C@@H]2COC(c3ccccc3)O[C@@H]21 (some centres undefined)
fold change (FC) [25]: 1.06
MCC [19]: 300 µM
